Values after ≈ are worked out from the molar mass of the structure shown.
Columns and labels:
Assay type in all cases: functional
Candida albicans [1] = assay: Antifungal activity against Candida albicans SP3931 after 48 hrs by broth microdilution method; details: SP3931, 48 h
How it was run: (§1)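 Modified CLSI M27-A2 broth microdilution. Yeast at (0.5−1) × 10^3 CFU/mL in MOPS-buffered RPMI 1640 was mixed 1:1 with peptide serially diluted in 0.2% BSA and incubated 48 h at 28 °C. Absorbance was read at 492 nm; MIC is the lowest concentration inhibiting 95% of growth. Triplicate, three biological replicates.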

Candida albicans [2] = assay: Antifungal activity against Candida albicans cgmcc 2.2086 in presence of 50% human heat-inactivated serum by broth dilution method
Candida parapsilosis [3] = assay: Fungicidal activity against Candida parapsilosis cgmcc 2.3989 after 96 hrs; details: Lodderomyces parapsilosis, cgmcc 2.3989, 96 h; read-out: MFC99.9
How it was run: (§2)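 Wells from the 48 h, 28 °C RPMI 1640/MOPS microdilution plates were plated on YM agar and incubated a further 48 h at 28 °C. MFC is the lowest concentration killing at least 99.9% of cells. Run in triplicate with three biological replicates.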

Candida albicans [4] = assay: Antifungal activity against fluconazole-resistant Candida albicans 17546 after 48 hrs by broth microdilution method; details: Candida albicans, 17546, 48 h; how it was run: as §1
Candida albicans [5] = assay: Antifungal activity against Candida albicans cgmcc 2.2086 in presence of CaCl2 by broth dilution method
Candida albicans [6] = assay: Antifungal activity against Candida albicans cgmcc 2.2086 in presence of FeCl3 by broth dilution method
Candida albicans [7] = assay: Antifungal activity against Candida albicans cgmcc 2.2086 after 48 hrs by broth microdilution method; details: cgmcc 2.2086, 48 h; how it was run: as §1
Candida albicans [8] = assay: Antifungal activity against fluconazole-resistant Candida albicans 56452 after 48 hrs by broth microdilution method; details: Candida albicans, 56452, 48 h; how it was run: as §1
Candida albicans [9] = assay: Antifungal activity against Candida albicans cgmcc 2.2086 in presence of NaCl by broth dilution method
Pichia kudriavzevii [10] = assay: Antifungal activity against Candida krusei cgmcc 2.1857 after 48 hrs by broth microdilution method; details: cgmcc 2.1857, 48 h
How it was run: (§3)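 Modified CLSI M27-A2 broth microdilution. Yeast were suspended in MOPS-buffered RPMI 1640 at a final (0.5−1) × 10^3 CFU/mL and mixed 1:1 with peptide serially diluted in 0.2% BSA. Plates were incubated 48 h at 28 °C and read at A492. MIC is the lowest concentration giving 95% inhibition. Run in triplicate with three biological replicates.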

Candida albicans [11] = assay: Antifungal activity against Candida albicans isolated from alveolar fluid after 48 hrs by broth microdilution method; how it was run: as §1
Candida parapsilosis [12] = assay: Antifungal activity against Candida parapsilosis cgmcc 2.3989 after 48 hrs by broth microdilution method; details: Lodderomyces parapsilosis, cgmcc 2.3989, 48 h; how it was run: as §3
Candida albicans [13] = assay: Fungicidal activity against fluconazole-resistant Candida albicans 56452 after 96 hrs; details: Candida albicans, 56452, 96 h; read-out: MFC99.9
How it was run: (§4)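 After the 48 h, 28 °C broth microdilution in MOPS-buffered RPMI 1640 (inoculum (0.5−1) × 10^3 CFU/mL), 50 μL from each well was plated on YM agar for a further 48 h at 28 °C. MFC is the lowest concentration killing at least 99.9% of cells. Triplicate, three biological replicates.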

Candida albicans [14] = assay: Fungicidal activity against Candida albicans SP3902 after 96 hrs; details: SP3902, 96 h, read-out: MFC99.9; how it was run: as §4
Candida albicans [15] = assay: Antifungal activity against Candida albicans 14936 after 48 hrs by broth microdilution method; details: Candida albicans, 14936, 48 h; how it was run: as §1
Candida albicans [16] = assay: Fungicidal activity against Candida albicans isolated from alveolar fluid after 96 hrs; details: read-out: MFC99.9; how it was run: as §4
Candida albicans [17] = assay: Antifungal activity against fluconazole-resistant Candida albicans 56214 after 48 hrs by broth microdilution method; details: Candida albicans, 56214, 48 h; how it was run: as §1
Candida albicans [18] = assay: Antifungal activity against Candida albicans cgmcc 2.2086 in presence of 12.5% human heat-inactivated serum by broth dilution method
Candida tropicalis [19] = assay: Antifungal activity against Candida tropicalis cgmcc 2.1975 after 48 hrs by broth microdilution method; details: cgmcc 2.1975, 48 h; how it was run: as §3
Candida albicans [20] = assay: Antifungal activity against Candida albicans cgmcc 2.2086 in presence of KCl by broth dilution method
Candida albicans [21] = assay: Fungicidal activity against Candida albicans SP3903 after 96 hrs; details: SP3903, 96 h, read-out: MFC99.9; how it was run: as §4
Candida albicans [22] = assay: Fungicidal activity against Candida albicans 58288 after 96 hrs; details: Candida albicans, 58288, 96 h; read-out: MFC99.9; how it was run: as §4
Candida tropicalis [23] = assay: Fungicidal activity against Candida tropicalis cgmcc 2.1975 after 96 hrs; details: cgmcc 2.1975, 96 h, read-out: MFC99.9; how it was run: as §2
Candida albicans [24] = assay: Antifungal activity against Candida albicans SP3903 after 48 hrs by broth microdilution method; details: SP3903, 48 h; how it was run: as §1
Candida albicans [25] = assay: Antifungal activity against Candida albicans cgmcc 2.2086 in presence of 25% human heat-inactivated serum by broth dilution method
Candida albicans [26] = assay: Fungicidal activity against fluconazole-resistant Candida albicans 17546 after 96 hrs; details: Candida albicans, 17546, 96 h; read-out: MFC99.9; how it was run: as §4
Candida albicans [27] = assay: Fungicidal activity against Candida albicans 14936 after 96 hrs; details: Candida albicans, 14936, 96 h; read-out: MFC99.9; how it was run: as §4
Candida albicans [28] = assay: Fungicidal activity against fluconazole-resistant Candida albicans 56214 after 96 hrs; details: Candida albicans, 56214, 96 h; read-out: MFC99.9; how it was run: as §4
Candida albicans [29] = assay: Fungicidal activity against Candida albicans SP3876 after 96 hrs; details: SP3876, 96 h, read-out: MFC99.9; how it was run: as §4
Candida albicans [30] = assay: Antifungal activity against Candida albicans cgmcc 2.2086 in presence of MgCl2 by broth dilution method
Candida albicans [31] = assay: Antifungal activity against Candida albicans 58288 after 48 hrs by broth microdilution method; details: Candida albicans, 58288, 48 h; how it was run: as §1
Candida albicans [32] = assay: Antifungal activity against Candida albicans SP3902 after 48 hrs by broth microdilution method; details: SP3902, 48 h; how it was run: as §1
Pichia kudriavzevii [33] = assay: Fungicidal activity against Candida krusei cgmcc 2.1857 after 96 hrs; details: cgmcc 2.1857, 96 h, read-out: MFC99.9; how it was run: as §2
Candida albicans [34] = assay: Antifungal activity against Candida albicans cgmcc 2.2086 in presence of ZnCl2 by broth dilution method
Candida albicans [35] = assay: Antifungal activity against Candida albicans SP3876 after 48 hrs by broth microdilution method; details: SP3876, 48 h; how it was run: as §1
Candida albicans [36] = assay: Antifungal activity against Candida albicans cgmcc 2.2086 in presence of NH4Cl by broth dilution method
Candida albicans [37] = assay: Fungicidal activity against Candida albicans cgmcc 2.2086 after 96 hrs; details: cgmcc 2.2086, 96 h, read-out: MFC99.9; how it was run: as §4
Candida albicans [38] = assay: Fungicidal activity against Candida albicans SP3931 after 96 hrs; details: SP3931, 96 h, read-out: MFC99.9; how it was run: as §4

| SMILES | MIC95 (Candida albicans [1]) | MIC (Candida albicans [2]) | MFC (Candida parapsilosis [3]) | MIC95 (Candida albicans [4]) | MIC (Candida albicans [5]) | MIC (Candida albicans [6]) | MIC95 (Candida albicans [7]) | MIC95 (Candida albicans [8]) | MIC (Candida albicans [9]) | MIC95 (Pichia kudriavzevii [10]) | MIC95 (Candida albicans [11]) | MIC95 (Candida parapsilosis [12]) | MFC (Candida albicans [13]) | MFC (Candida albicans [14]) | MIC95 (Candida albicans [15]) | MFC (Candida albicans [16]) | MIC95 (Candida albicans [17]) | MIC (Candida albicans [18]) | MIC95 (Candida tropicalis [19]) | MIC (Candida albicans [20]) | further results |
| --- | --- | --- | --- | --- | --- | --- | --- | --- | --- | --- | --- | --- | --- | --- | --- | --- | --- | --- | --- | --- | --- |
| C[C@@H]1[C@H](O)[C@@H](C)/C=C/C=C/C=C/C=C/C=C/C=C/C=C/[C@H](O[C@@H]2O[C@H](C)[C@@H](O)[C@H](N)[C@@H]2O)C[C@@H]2O[C@](O)(C[C@@H](O)C[C@@H](O)[C@H](O)CC[C@@H](O)C[C@@H](O)CC(=O)O[C@H]1C)C[C@H](O)[C@H]2C(=O)O [AMPHOTERICIN B] | 0.25 µM (≈ 0.231 µg/mL) | 1 µM | 2 µM (≈ 1.85 µg/mL) | 0.25 µM (≈ 0.231 µg/mL) | 2 µM | 1 µM | 1 µM (≈ 0.924 µg/mL) | 1 µM (≈ 0.924 µg/mL) | 1 µM | 1 µM (≈ 0.924 µg/mL) | 1 µM (≈ 0.924 µg/mL) | 2 µM (≈ 1.85 µg/mL) | 2 µM (≈ 1.85 µg/mL) | 1 µM (≈ 0.924 µg/mL) | 0.25 µM (≈ 0.231 µg/mL) | 2 µM (≈ 1.85 µg/mL) | 1 µM (≈ 0.924 µg/mL) | 1 µM | 1 µM (≈ 0.924 µg/mL) | 1 µM | MFC (Candida albicans [21]): 1 µM (≈ 0.924 µg/mL); MFC (Candida albicans [22]): 2 µM (≈ 1.85 µg/mL); MFC (Candida tropicalis [23]): 2 µM (≈ 1.85 µg/mL); MIC95 (Candida albicans [24]): 0.125 µM (≈ 0.116 µg/mL); MIC (Candida albicans [25]): 1 µM; MFC (Candida albicans [26]): 1 µM (≈ 0.924 µg/mL); MFC (Candida albicans [27]): 0.5 µM (≈ 0.462 µg/mL); MFC (Candida albicans [28]): 2 µM (≈ 1.85 µg/mL); MFC (Candida albicans [29]): 0.5 µM (≈ 0.462 µg/mL); MIC (Candida albicans [30]): 1 µM; MIC95 (Candida albicans [31]): 0.5 µM (≈ 0.462 µg/mL); MIC95 (Candida albicans [32]): 0.25 µM (≈ 0.231 µg/mL); MFC (Pichia kudriavzevii [33]): 1 µM (≈ 0.924 µg/mL); MIC (Candida albicans [34]): 1 µM; MIC95 (Candida albicans [35]): 0.25 µM (≈ 0.231 µg/mL); MIC (Candida albicans [36]): 1 µM; MFC (Candida albicans [37]): 1 µM (≈ 0.924 µg/mL); MFC (Candida albicans [38]): 1 µM (≈ 0.924 µg/mL) |
| CC(=O)N1CCN(c2ccc(OCC3COC(Cn4ccnc4)(c4ccc(Cl)cc4Cl)O3)cc2)CC1 (stereo unspecified) [KETOCONAZOLE] | > 64 µM | 0.5 µM | 1 µM (≈ 0.531 µg/mL) | 32 µM (≈ 17 µg/mL) | 0.5 µM | 0.25 µM | 0.25 µM (≈ 0.133 µg/mL) | 64 µM (≈ 34 µg/mL) | 0.25 µM | 1 µM (≈ 0.531 µg/mL) | 0.5 µM (≈ 0.266 µg/mL) | 0.25 µM (≈ 0.133 µg/mL) | > 64 µM | > 64 µM | > 64 µM | 2 µM (≈ 1.06 µg/mL) | 64 µM (≈ 34 µg/mL) | 0.25 µM | 0.25 µM (≈ 0.133 µg/mL) | 0.25 µM | MFC (Candida albicans [21]): > 64 µM; MFC (Candida albicans [22]): > 64 µM; MFC (Candida tropicalis [23]): 1 µM (≈ 0.531 µg/mL); MIC95 (Candida albicans [24]): > 64 µM; MIC (Candida albicans [25]): 0.25 µM; MFC (Candida albicans [26]): 64 µM (≈ 34 µg/mL); MFC (Candida albicans [27]): > 64 µM; MFC (Candida albicans [28]): > 64 µM; MFC (Candida albicans [29]): > 64 µM; MIC (Candida albicans [30]): 0.25 µM; MIC95 (Candida albicans [31]): 1 µM (≈ 0.531 µg/mL); MIC95 (Candida albicans [32]): > 64 µM; MFC (Pichia kudriavzevii [33]): 1 µM (≈ 0.531 µg/mL); MIC (Candida albicans [34]): 0.25 µM; MIC95 (Candida albicans [35]): > 64 µM; MIC (Candida albicans [36]): 0.25 µM; MFC (Candida albicans [37]): 1 µM (≈ 0.531 µg/mL); MFC (Candida albicans [38]): > 64 µM |

— ChEMBL document CHEMBL4177755, “Combating Drug-Resistant Fungi with Novel Imperfectly Amphipathic Palindromic Peptides” (J Med Chem, 2018)
